Source: ChEMBL document CHEMBL1143736, “Synthesis and antimycobacterial activity of 4-(5-substituted-1,3,4-oxadiazol-2-yl)pyridines” (Bioorg Med Chem, 2007)
≈ marks a conversion by molar mass, not a printed value.

How the values were obtained:
[1] = tested on: Mycobacterium tuberculosis; assay: Antimycobacterial activity against Mycobacterium tuberculosis H37Rv; type: functional
Outline: (§1)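 Modified microplate Alamar Blue assay (MABA). Inoculum came from a log-phase culture matched to McFarland 1, diluted 1:50 in Middlebrook 7H9 to 6 × 10^6 CFU/mL, and prepared just before inoculation.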

Vero = assay: Cytotoxicity against Vero cells; type: cell-based; conditions: Chlorocebus sabaeus
Outline: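 Vero cells in DMEM with 10% FBS (1.5 × 10^5 cells/mL) grown 24 h at 36.5 °C, 5% CO2; medium renewed, compounds (DMSO stocks) added in triplicate at 100–0.390 µg/mL by two-fold serial dilution, 24 h. Cells trypsinized, trypan blue stained, 100 counted for % dead, corrected against untreated controls (2.5% DMSO); IC50 by probit; three independent experiments, mean ± SE.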

[2] = Toxicity against non-adherent human PBMC; type: cell-based
Outline: (§2)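 PBMC from one healthy volunteer, isolated at room temperature, in RPMI 1640 + 10% FBS at 1 × 10^6 cells/mL; compounds tested in quintuplicate, 24 h. Non-adherent cells taken with supernatant, adherent cells recovered with trypsin–EDTA, each fraction pelleted (600g, 5 min) and read separately; IC50 per fraction.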

[3] = tested on: Mycobacterium tuberculosis; assay: Antimycobacterial activity against drug-sensitive Mycobacterium tuberculosis CIBIN 687 isolates; type: functional; outline: as §1
[4] = Toxicity against adherent human PBMC; type: cell-based; outline: as §2
[5] = tested on: Mycobacterium tuberculosis; assay: Antimycobacterial activity against drug-sensitive Mycobacterium tuberculosis CIBIN 650 isolates; type: functional; outline: as §1
PBMC = assay: Survival of adherent human PBMC at 100 ug/mL; type: functional; conditions: read-out: Survival
Outline: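 PBMC came from one healthy volunteer, isolated at room temperature, and were plated at 1 × 10^6 cells/mL in RPMI 1640 + 10% FBS. Compound was added in quintuplicate and incubated 24 h. Both fractions were pelleted at 600g for 5 min.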

SMILES	MIC [1]	IC50 (Vero)	IC50 [2]	MIC [3]	IC50 [4]	MIC [5]	viability at 100 µg/mL (PBMC)
CCCCCCCCCCCCCCCc1nnc(-c2ccncc2)o1	0.35 µM (≈ 0.125 µg/mL)	95.5 µM	15.8 mg/L (≈ 44.3 µM)	0.7 µM (≈ 0.25 µg/mL)	125 mg/L (≈ 350 µM)	0.09 µM (≈ 0.0322 µg/mL)	
FC(F)(F)c1nnc(-c2ccncc2)o1	37.2 µM (≈ 8.01 µg/mL)			37.2 µM (≈ 8.01 µg/mL)		37.2 µM (≈ 8.01 µg/mL)	
O=[N+]([O-])c1ccccc1-c1nnc(-c2ccncc2)o1	7.46 µM (≈ 2 µg/mL)	32.4 µM		3.73 µM (≈ 1 µg/mL)		7.46 µM (≈ 2 µg/mL)	
CN(C)c1ccc(-c2nnc(-c3ccncc3)o2)cc1	3.76 µM (≈ 1 µg/mL)	50.4 µM		3.76 µM (≈ 1 µg/mL)		30 µM (≈ 8 µg/mL)	
O=[N+]([O-])c1ccc(-c2nnc(-c3ccncc3)o2)cc1	29.9 µM (≈ 8.01 µg/mL)			29.9 µM (≈ 8.01 µg/mL)		29.9 µM (≈ 8.01 µg/mL)	
CN[C@@H]1[C@H](O[C@H]2[C@H](O[C@H]3[C@H](O)[C@@H](O)[C@H](N=C(N)N)[C@@H](O)[C@@H]3N=C(N)N)O[C@@H](C)[C@]2(O)C=O)O[C@@H](CO)[C@H](O)[C@H]1O (stereo in doubt) [STREPTOMYCIN]	0.86 µM (≈ 0.5 µg/mL)	> 100 µM				0.1 µM (≈ 0.0582 µg/mL)	
CO[C@H]1/C=C/O[C@@]2(C)Oc3c(C)c(O)c4c(O)c(c(/C=N/N5CCN(C)CC5)c(O)c4c3C2=O)NC(=O)/C(C)=C\C=C\[C@H](C)[C@H](O)[C@@H](C)[C@@H](O)[C@@H](C)[C@H](OC(C)=O)[C@@H]1C [RIFAMPIN]	0.07 µM (≈ 0.0576 µg/mL)	> 100 µM					
NNC(=O)c1ccncc1 [ISONIAZID]	0.44 µM (≈ 0.0603 µg/mL)	39.8 µM	87.1 mg/L (≈ 635 µM)	0.91 µM (≈ 0.125 µg/mL)	> 100 mg/L	0.91 µM (≈ 0.125 µg/mL)	> 95%
CCCCCCCCCCCCCCCCCc1nnc(-c2ccncc2)o1	0.65 µM (≈ 0.251 µg/mL)	86.7 µM	45.4 mg/L (≈ 118 µM)	0.65 µM (≈ 0.251 µg/mL)	312 mg/L (≈ 810 µM)	0.16 µM (≈ 0.0617 µg/mL)	
ClCc1nnc(-c2ccncc2)o1	41 µM (≈ 8.03 µg/mL)	64.6 µM		41 µM (≈ 8.03 µg/mL)		41 µM (≈ 8.03 µg/mL)	
O=[N+]([O-])c1cc(-c2nnc(-c3ccncc3)o2)cc([N+](=O)[O-])c1	25.5 µM (≈ 8 µg/mL)	77.1 µM		6.39 µM (≈ 2 µg/mL)		25.5 µM (≈ 8 µg/mL)	
CC[C@@H](CO)NCCN[C@@H](CC)CO [ETHAMBUTOL]	9.8 µM (≈ 2 µg/mL)	> 100 µM					
c1ccc(-c2nnc(-c3ccncc3)o2)cc1	8.97 µM (≈ 2 µg/mL)	67.8 µM		4.48 µM (≈ 1 µg/mL)		8.97 µM (≈ 2 µg/mL)	
c1cc(-c2nnc(-c3ccncc3)o2)ccn1	8.93 µM (≈ 2 µg/mL)	92.4 µM		4.46 µM (≈ 1 µg/mL)		8.93 µM (≈ 2 µg/mL)	
COc1cc(-c2nnc(-c3ccncc3)o2)cc(OC)c1OC	14.1 µM (≈ 4.42 µg/mL)	250 µM		3.53 µM (≈ 1.11 µg/mL)		7.06 µM (≈ 2.21 µg/mL)	
Cc1nnc(-c2ccncc2)o1	49.7 µM (≈ 8.01 µg/mL)			6.21 µM (≈ 1 µg/mL)		49.7 µM (≈ 8.01 µg/mL)	
